For 12 compounds, MIC and Ki results are on record in ChEMBL document CHEMBL1135624, “Parallel synthesis of potent, pyrazole-based inhibitors of Helicobacter pylori dihydroorotate dehydrogenase” (J Med Chem, 2002).

Values after ≈ are worked out from the molar mass of the structure shown.

The subject of assay [1] is Helicobacter pylori. In words: Minimum inhibitory concentration measured against compound 1 resistant Helicobacter pylori isolate. It is filed as functional. The method, boiled down: (§1)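 Spontaneously resistant H. pylori mutants were isolated by plating cells on the selecting pyrazole, with the same method for each of the two selecting agents. Each resistant isolate was then tested for MIC against the pyrazole not used to select it, as a cross-resistance check.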

The subject of assay [2] is Helicobacter pylori. Briefly: Minimum Inhibitory concentration against Helicobacter pylori. Type of assay: functional. The essentials: (§2)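 Whole-cell antimicrobial MIC against a reference American Type Culture Collection *H. pylori* strain, reported in μg/mL.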
Assay [3] deals with Dihydroorotate dehydrogenase (quinone), mitochondrial (Homo sapiens, UniProt Q02127). Briefly: Inhibition of human dihydroorotate dehydrogenase (DHODase).
Dihydroorotate dehydrogenase (quinone), mitochondrial, sequence (Q02127 whole entry): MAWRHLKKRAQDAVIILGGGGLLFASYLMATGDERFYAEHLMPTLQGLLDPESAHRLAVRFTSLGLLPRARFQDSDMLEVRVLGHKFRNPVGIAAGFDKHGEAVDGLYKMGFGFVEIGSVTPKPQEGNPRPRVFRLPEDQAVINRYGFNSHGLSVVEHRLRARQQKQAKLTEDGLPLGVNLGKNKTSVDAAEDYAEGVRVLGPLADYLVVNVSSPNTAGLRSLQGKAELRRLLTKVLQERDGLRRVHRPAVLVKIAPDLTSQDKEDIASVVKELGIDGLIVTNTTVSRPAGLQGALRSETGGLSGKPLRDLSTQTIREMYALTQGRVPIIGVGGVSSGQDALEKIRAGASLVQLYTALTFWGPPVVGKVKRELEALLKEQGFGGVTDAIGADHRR
The nature of assay [4]: Minimum inhibitory concentration measured against wild type. Type of assay: functional. The note with it: Helicobacter pylori. The method, boiled down: as §2
In assay [5] the test system is Helicobacter pylori. Briefly: Minimum inhibitory concentration measured against compound 13 resistant Helicobacter pylori isolate. Type of assay: functional. The method, boiled down: as §1

For `COc1ccc(-n2nc(C(=O)NCc3ccccc3)cc2C(=O)Nc2ccc(C(=O)N3CCCC3)cc2)cc1`, the MIC in assay [1] was more than 64 µg/mL; in assay [2] it was 3 µg/mL (≈ 5.73 µM); in assay [4], 3 µg/mL (≈ 5.73 µM); in assay [5], more than 64 µg/mL. Moreover, in assay [3], the Ki is more than 50 µM.
With `COc1ccc(-n2nc(C(=O)NC(c3ccccc3)c3ccccc3)cc2C(=O)NCc2ccccc2)cc1`, in assay [2], the MIC was more than 32 µg/mL. For the same compound, in assay [3], the Ki was more than 50 µM.
Take `CC(C)CNC(=O)c1cc(C(=O)NCc2ccccc2)nn1-c1ccc(Cl)cc1`: the minimum inhibitory concentration (MIC) in assay [2] was more than 64 µg/mL. Besides, in assay [3], the inhibitory constant (Ki) was more than 50 µM.
Turning to `COc1ccc(-n2nc(C(=O)Nc3ccc(C(=O)N4CCCC4)cc3)cc2C(=O)NCc2ccccc2)cc1`, the MIC in assay [2] is more than 32 µg/mL.
`COc1ccc(-n2nc(C(=O)NCC3CCCO3)cc2C(=O)Nc2ccc(C(=O)N3CCCC3)cc2)cc1` (centres undefined): the MIC in assay [2] was more than 32 µg/mL. The Ki in assay [3] is more than 50 µM.
With `COc1ccc(-n2nc(C(=O)NCc3cccnc3)cc2C(=O)Nc2ccccc2)cc1`, the MIC was 32 µg/mL (≈ 74.9 µM) in assay [1], 0.5 µg/mL (≈ 1.17 µM) in assay [2], 0.5 µg/mL (≈ 1.17 µM) in assay [4] and 24 µg/mL (≈ 56.1 µM) in assay [5]. The compound also had a Ki in assay [3] of more than 50 µM.
In assay [2], `NC(=O)c1ccc(NC(=O)c2cc(C(=O)NCc3ccccc3)nn2-c2ccc(Cl)cc2)cc1` had an MIC of 8 µg/mL (≈ 16.9 µM). The compound further showed a Ki in assay [3] of more than 50 µM.
For `O=C(NCc1cccnc1)c1cc(C(=O)Nc2ccc(N3CCCCC3)cc2)n(-c2ccc(Cl)cc2)n1`, in that order: 2 µg/mL (≈ 3.88 µM) and more than 50 µM.
On to `COc1ccc(-n2nc(C(=O)NCC(C)C)cc2C(=O)Nc2ccc(C(=O)N3CCCC3)cc2)cc1`, for which the minimum inhibitory concentration (MIC) in assay [2] amounted to 64 µg/mL (≈ 131 µM). This compound also yielded a Ki in assay [3] of more than 50 µM.
With `Cc1ccc(CNC(=O)c2cc(C(=O)Nc3ccccc3)n(-c3ccc(Cl)cc3)n2)cc1`, the MIC in assay [2] was determined as 32 µg/mL (≈ 71.9 µM). Moreover, the Ki in assay [3] was more than 50 µM.
For `O=C(NCc1cccnc1)c1cc(C(=O)Nc2ccccc2)n(-c2ccc(Cl)cc2)n1` the same measures were 0.25 µg/mL (≈ 0.579 µM) and more than 50 µM.
For `O=C(NCc1ccccc1)c1cc(C(=O)Nc2ccccc2)n(-c2ccc(Cl)cc2)n1` the same measures were 0.125 µg/mL (≈ 0.29 µM) and 50 µM.
